Screening data from PubChem.
NALP1 yeast inh: NALP1 inflammasome inhibitors in reconstituted yeast, colorimetric, S. cerevisiae, triplicate retest; S. cerevisiae NALP1/ASC/caspase-1 growth, X-gal OD620, 72 h; inhibition, % at 10 µM; 280,000 tested, 0.61% active; in the data active = inhibition mostly above about 24%, no sharp cut-off; inactive = mostly below about 32%
UCH37 DUB inh: inhibitors of human UCH37 deubiquitinase, primary screen, biochemical, Ub-AMC cleavage, fluorescence; Ubiquitin carboxyl-terminal hydrolase isozyme L5 (Homo sapiens), Q9Y5K5; purified proteasome/UCH37; inhibition, % (concentration not given with the values); 330,000 tested, 0.33% active; AID 588478, 2011;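 active = mean inhibition over replicate wells above about 20%, limit read from the data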
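Material: Human UCH37 enzyme supplied as purified proteasome complex | Schedule: 30 min preincubation with enzyme, 25 min cleavage at room temperature | Detection: AMC fluorescence 355/460 nm | Measure: % inhibition of Ub-AMC cleavage fluorescence | Controls: Wells without proteasome as full block, compound-free enzyme plus substrate as uninhibited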
ATG4B inh: ATG4B protease inhibitors, primary screen, biochemical, fluorescence, uHTS; 340,000 tested, 0.51% active; inhibition, % at 8.33 µM; Cysteine protease ATG4B (Homo sapiens), Q9Y4P1; ATG4B cleavage of LC3-PLA2, NBD-HPC fluorescence, 1 h; in the data active = inhibition above about 40%
Target sequence (Q9Y4P1 whole entry, looked up): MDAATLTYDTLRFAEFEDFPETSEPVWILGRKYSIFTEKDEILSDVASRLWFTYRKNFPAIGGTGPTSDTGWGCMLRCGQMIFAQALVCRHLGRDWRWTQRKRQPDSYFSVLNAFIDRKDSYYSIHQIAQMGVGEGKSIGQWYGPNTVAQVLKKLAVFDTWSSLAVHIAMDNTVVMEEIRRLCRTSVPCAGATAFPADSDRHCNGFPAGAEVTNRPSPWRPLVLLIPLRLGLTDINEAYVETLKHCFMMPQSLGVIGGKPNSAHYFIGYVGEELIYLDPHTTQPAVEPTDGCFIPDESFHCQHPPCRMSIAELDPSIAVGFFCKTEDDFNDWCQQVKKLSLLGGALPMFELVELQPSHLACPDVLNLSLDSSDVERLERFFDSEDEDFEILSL
Calb FLC: C. albicans growth inhibition with fluconazole, primary screen, CaCi-2 strain, Alamar Blue fluorescence. growth inhibition, % (no concentration beside the values). 300,000 tested, 0.57% active. C. albicans CaCi-2 + fluconazole, 48 h;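 active = growth inhibition above about 58% in most replicates, limit read from the data, passing the limit was not always enough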;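 note: all wells also contain fluconazole at 8 µg/ml as a sub-toxic cotreatment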
NALP3 yeast inh: NALP3 inflammasome inhibitors in reconstituted yeast, primary screen, luminescence, uHTS | inhibition, % at 10 µM | Yeast reconstituted NLRP3/ASC/caspase-1, beta-gal luminescence, 24 h | 330,000 tested, 0.39% active;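 active = inhibition of 50% or more; inactive = inhibition below 50%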
ALR inh: inhibitors of human ALR sulfhydryl oxidase, primary screen, biochemical, H2O2 detection, HRP-luminol luminescence, single point | FAD-linked sulfhydryl oxidase ALR (Homo sapiens), P55789 | purified ALR, DTT oxidation | inhibition, % (test concentration not listed) | 290,000 tested, 3.8% active | AID 485317, 2010;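 active = mean replicate inhibition above about 79%, with every replicate also reaching it, limit read from the data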
Target sequence (P55789 whole entry, looked up): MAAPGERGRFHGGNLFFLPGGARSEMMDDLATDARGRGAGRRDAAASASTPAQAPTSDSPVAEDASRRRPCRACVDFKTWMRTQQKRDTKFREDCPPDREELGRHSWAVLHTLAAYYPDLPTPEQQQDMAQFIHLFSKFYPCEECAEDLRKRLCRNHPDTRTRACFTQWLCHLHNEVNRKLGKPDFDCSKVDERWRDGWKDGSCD
A number is an active result. A selection: hits, their analogues and other compounds. The true share with any hit is near 4.8%.

What do the screens show for `COc1ccccc1NC(=O)NNC(=O)c1ccncc1`?
UCH37 DUB inh: inactive; ATG4B inh: inactive

Results for Cn1ncc(N=Cc2ccccc2[N+](=O)[O-])c1C(N)=O ?
NALP1 yeast inh: inactive; UCH37 DUB inh: inactive; ATG4B inh: inactive; Calb FLC: inactive; NALP3 yeast inh: inactive; ALR inh: inactive

How did CCOC(=O)c1cc2sccc2n1CC(=O)N1CCN(C(=O)c2ccco2)CC1 do in these assays?
NALP1 yeast inh: inactive; UCH37 DUB inh: inactive; ATG4B inh: inactive; Calb FLC: inactive; NALP3 yeast inh: inactive; ALR inh: inactive

Results for CN(N=Cc1ccc2c(c1)OCO2)c1nc(N2CCOCC2)nc(N2CCOCC2)n1 ?
UCH37 DUB inh: inactive

What do the screens show for `COCCCNC(=O)CSc1c2c(nc3ccc(Cl)cc13)CCCC2`?
NALP1 yeast inh: inactive; UCH37 DUB inh: inactive; ATG4B inh: inactive; Calb FLC: inactive; NALP3 yeast inh: inactive; ALR inh: 98.5

How did O=C(CSc1ncccn1)NN=Cc1cccs1 do in these assays?
UCH37 DUB inh: inactive

Results for Cc1oc(-c2ccccc2F)nc1CS(=O)(=O)CC(=O)NCc1ccco1 ?
NALP1 yeast inh: inactive; UCH37 DUB inh: inactive; ATG4B inh: inactive; Calb FLC: inactive; NALP3 yeast inh: inactive; ALR inh: inactive

How did O=C(NN=Cc1cccc(Oc2ccccc2)c1)c1cccc(Br)c1 do in these assays?
UCH37 DUB inh: inactive

How did O=C(Nc1cccc2[nH]ncc12)NS(=O)(=O)c1ccccc1 do in these assays?
NALP1 yeast inh: inactive; UCH37 DUB inh: inactive; ATG4B inh: inactive; Calb FLC: inactive; NALP3 yeast inh: inactive; ALR inh: 97

How did COc1cccc(-c2nc(CSCC(=O)N3CCc4ccccc43)c(C)o2)c1 do in these assays?
NALP1 yeast inh: inactive; UCH37 DUB inh: inactive; ATG4B inh: inactive; Calb FLC: inactive; NALP3 yeast inh: inactive; ALR inh: inactive

How did CCOC(=O)c1c(OCC)[nH]c2c1cc(O)c1ccccc12 do in these assays?
NALP1 yeast inh: inactive; UCH37 DUB inh: inactive; ATG4B inh: inactive; Calb FLC: inactive; NALP3 yeast inh: inactive; ALR inh: 99

How did Cn1c(N)c(N2CCN(c3ccccc3)CC2)c(=O)[nH]c1=O do in these assays?
NALP1 yeast inh: inactive; UCH37 DUB inh: inactive; ATG4B inh: inactive; Calb FLC: inactive; NALP3 yeast inh: inactive; ALR inh: 98

How did CCS(=O)(=O)NCC(c1ccco1)N1CCN(c2ccccc2)CC1 (configuration not stated) do in these assays?
NALP1 yeast inh: inactive; UCH37 DUB inh: inactive; ATG4B inh: inactive; Calb FLC: inactive; NALP3 yeast inh: inactive; ALR inh: 93

Results for COc1ccc(-c2cc(C3CCN(CC(O)C(F)(F)F)CC3)[nH]n2)cc1 (configuration not stated) ?
NALP1 yeast inh: inactive; UCH37 DUB inh: inactive; ATG4B inh: inactive; Calb FLC: inactive; NALP3 yeast inh: inactive

Results for COc1ccc2nc(Cl)c(C=NNc3ccccn3)cc2c1 ?
UCH37 DUB inh: inactive

How did S=c1[nH]nc(-c2cc(-c3ccccc3)n[nH]2)n1N=Cc1ccccc1 do in these assays?
UCH37 DUB inh: inactive

What do the screens show for `Cc1cc(=O)n(-c2ccc(O)cc2)[nH]1`?
NALP1 yeast inh: inactive; UCH37 DUB inh: inactive; ATG4B inh: inactive; Calb FLC: inactive; NALP3 yeast inh: inactive; ALR inh: 99

Results for O=[N+]([O-])c1ccc(O)c(C=NNc2ccccc2[N+](=O)[O-])c1 ?
UCH37 DUB inh: inactive

Results for CC1=NN(C(N)=S)C(=O)C1N=Nc1cccc(Cl)c1 (configuration not stated) ?
NALP1 yeast inh: inactive; UCH37 DUB inh: inactive; ATG4B inh: inactive; Calb FLC: inactive; NALP3 yeast inh: inactive; ALR inh: 90.2

How did Cc1csc(SCC(=O)Nc2sccc2C(N)=O)n1 do in these assays?
NALP1 yeast inh: inactive; UCH37 DUB inh: inactive; ATG4B inh: inactive; Calb FLC: inactive; NALP3 yeast inh: inactive; ALR inh: 95

How did Cc1cccc(OCCOc2ccc(C=NNC(=O)Cc3nnc(N)s3)cc2)c1 do in these assays?
UCH37 DUB inh: inactive

What do the screens show for `Cn1c(=O)c2c(ncn2CCC(=O)NN=Cc2ccncc2)n(C)c1=O`?
UCH37 DUB inh: inactive

Results for CC(=O)Nc1ccc(C(=O)n2cnc3cc(C)c(C)cc32)cc1 ?
NALP1 yeast inh: inactive; UCH37 DUB inh: inactive; ATG4B inh: inactive; Calb FLC: inactive; NALP3 yeast inh: inactive; ALR inh: 98.7

What do the screens show for `O=C(Oc1ccc(/C=N/O)cc1)c1ccccc1`?
NALP1 yeast inh: inactive; ATG4B inh: inactive; Calb FLC: inactive; NALP3 yeast inh: inactive; ALR inh: 89.1

What do the screens show for `COc1ccc(C(=O)CSc2nnc(CNC(=O)c3ccc(S(=O)(=O)N(C)C)cc3)o2)cc1`?
NALP1 yeast inh: inactive; UCH37 DUB inh: inactive; ATG4B inh: inactive; Calb FLC: inactive; NALP3 yeast inh: inactive; ALR inh: 98

What do the screens show for `Cc1[nH][nH]c(=O)c1C(c1ccc(Br)cc1)c1c(C)[nH][nH]c1=O`?
NALP1 yeast inh: inactive; UCH37 DUB inh: inactive; ATG4B inh: inactive; Calb FLC: inactive; NALP3 yeast inh: inactive; ALR inh: inactive

What do the screens show for `COc1ccc(C2C(C(=O)c3cccs3)=C(O)C(=O)N2c2nncs2)cc1` (configuration not stated)?
NALP1 yeast inh: inactive; UCH37 DUB inh: inactive; ATG4B inh: inactive; Calb FLC: 116.2; NALP3 yeast inh: inactive; ALR inh: inactive

What do the screens show for `COc1cc(C=NNC(=O)c2ccncc2)ccc1Oc1ccc([N+](=O)[O-])cn1`?
UCH37 DUB inh: inactive

How did CCN(CC)c1ccc(/C=C2/SC(=O)N(C(C)C)C2=O)o1 do in these assays?
NALP1 yeast inh: 57.7; UCH37 DUB inh: inactive; ATG4B inh: inactive; Calb FLC: inactive

How did COc1ccc2c(c1)c(C(=O)NN=Cc1cccc(Br)c1)c(C)n2C do in these assays?
UCH37 DUB inh: inactive
